Test results published in ChEMBL document CHEMBL4715799, “An N,N-Bis(benzimidazolylpicolinoyl)piperazine (BT-11): A Novel Lanthionine Synthetase C-Like 2-Based Therapeutic for Inflammatory Bowel Disease” (J Med Chem, 2016).
Calls of active or inactive are those of the source. No cut-off for these calls is given here.

Key:
[1] = Cmax in rat plasma at 80 mg/kg, po measured at 1 hr by LC-MS/MS analysis; assay type: ADME, organism-based; parameters: route oral, dose 80 mg/kg, time 1 hrs
Procedure, shortened: (§1)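 Healthy rats given a single 80 mg/kg oral dose; plasma sampled over 0.5−48 h for pharmacokinetic parameters.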

[2] = Half-life in rat at 80 mg/kg, po by LC-MS/MS analysis; conditions: in vivo
[3] = Elimination rate constant in rat at 80 mg/kg, po; assay type: ADME, organism-based; conditions: in vivo; procedure, shortened: as §1
Mus musculus [4] = assay: Antiinflammatory activity in LANCL2-/- C57BL/6J mouse model of DSS-induced colitis assessed as reduction of MHCII+ CD11c+ […] at 8 mg/kg, po […] via gavage measured 7 days post DSS challenge by immunostaining based flow cytometric analysis; assay type: functional, organism-based
Procedure, shortened: (§2)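 DSS colitis in WT or LANCL2−/− mice; 8 mg/kg/d by daily gavage from day 0, analysed at day 7. Colonic cells (4−6 × 10^5) surface-stained 20 min with fluorochrome-conjugated antibodies, then fixed, permeabilized, Fc-blocked and stained intracellularly. Stored fixed at 4 °C in the dark. Flow cytometry with live-cell then single-cell gating.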

[5] = Tmax in rat plasma at 80 mg/kg, po by LC-MS/MS analysis; assay type: ADME, organism-based; procedure, shortened: as §1
[6] = Drug concentration in rat colon at 80 mg/kg, po by LC-MS/MS analysis; assay type: ADME, organism-based; conditions: in vivo
[7] = Tmax in rat at 500 mg/kg, po by LC-MS/MS analysis; assay type: ADME, organism-based; conditions: in vivo
[8] = Cmax in rat at 500 mg/kg, po by LC-MS/MS analysis by LC-MS/MS analysis; assay type: ADME, organism-based; parameters: route oral, dose 500 mg/kg; conditions: in vivo
Mus musculus [9] = assay: Antiinflammatory activity in C57BL/6J mouse model of DSS-induced colitis assessed as reduction of MCP1 positive cells at 8 mg/kg, po administered as single dose via gavage measured 7 days post DSS challenge by immunostaining based flow cytometric analysis; assay type: functional, organism-based
Mus musculus [10] = assay: Antiinflammatory activity in C57BL/6J mouse model of DSS-induced colitis assessed as reduction of MHCII+ CD11c+ […] at 8 mg/kg, po administered as single dose via gavage measured 7 days post DSS challenge by immunostaining based flow cytometric analysis; assay type: functional, organism-based
Mus musculus [11] = assay: Antiinflammatory activity in C57BL/6J mouse model of DSS-induced colitis assessed as upregulation of IL-10 secretion at 8 mg/kg, po administered as […] via gavage measured 7 days post DSS challenge by immunostaining based flow cytometric analysis; assay type: functional, organism-based; procedure, shortened: as §2
Mus musculus [12] = assay: Antiinflammatory activity in C57BL/6J mouse model of DSS-induced colitis assessed as reduction of TNF-alpha positive cells at 8 mg/kg, po administered as single dose via gavage measured 7 days post DSS challenge by immunostaining based flow cytometric analysis; assay type: functional, organism-based
Mus musculus [13] = assay: Antiinflammatory activity in LANCL2-/- C57BL/6J mouse model of DSS-induced colitis assessed as reduction of MCP1 positive cells at 8 mg/kg, po […] via gavage measured 7 days post DSS challenge by immunostaining based flow cytometric analysis; assay type: functional, organism-based; procedure, shortened: as §2
Mus musculus [14] = assay: Antiinflammatory activity in LANCL2-/- C57BL/6J mouse model of DSS-induced colitis assessed as upregulation of IL-10 secretion at 8 mg/kg, po administered as single dose via gavage measured 7 days post DSS challenge by immunostaining based flow cytometric analysis; assay type: functional, organism-based
Mus musculus [15] = assay: Antiinflammatory activity in LANCL2-/- C57BL/6J mouse model of DSS-induced colitis assessed as reduction of TNF-alpha positive cells at 8 mg/kg, po administered as single dose via gavage measured 7 days post DSS challenge by immunostaining based flow cytometric analysis; assay type: functional, organism-based
Mus musculus [16] = assay: Antiinflammatory activity in LANCL2-/- C57BL/6J mouse model of DSS-induced colitis assessed as reduction in leukocyte infiltration of gut mucosa at 8 mg/kg, po administered […] via gavage measured 7 days post DSS challenge by H and E staining based histopathological analysis; assay type: functional, organism-based
Procedure, shortened: (§3)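 Colitis induced in C57BL/6J or LANCL2−/− mice with DSS in drinking water. Compound given at 8 mg/kg/d by daily orogastric gavage from day 0 of the DSS challenge. Assessed at day 7 by disease activity index and by histopathology of colon: formalin-fixed, paraffin 5 μm sections, H&E, scored for leukocytic infiltration, epithelial erosion, mucosal thickening.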

Mus musculus [17] = assay: Antiinflammatory activity in LANCL2-/- C57BL/6J mouse model of DSS-induced colitis at 8 mg/kg, po administered as single dose via gavage measured 7 days DSS challenge; assay type: functional, organism-based
Mus musculus [18] = assay: Antiinflammatory activity in C57BL/6J mouse model of DSS-induced colitis assessed as increase in IL-10 gene expression at 8 mg/kg, po administered as single dose via gavage measured 7 days post DSS challenge by qRT-PCR analysis; assay type: functional, organism-based
Mus musculus [19] = species: Mus musculus; assay: Antiinflammatory activity in C57BL/6J mouse model of DSS-induced colitis assessed as decrease in TNF-alpha gene expression at […] measured 7 days post DSS challenge by qRT-PCR analysis; assay type: functional, organism-based
Mus musculus [20] = assay: Antiinflammatory activity in C57BL/6J mouse model of DSS-induced colitis assessed as upregulation of colonic LANCL2 mRNA expression at 8 mg/kg, po administered as single dose via gavage measured after 3 days by qRT-PCR analysis; assay type: functional, organism-based; conditions: time 3.0 day
Procedure, shortened: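 DSS colitis mice given 8 mg/kg/d orally versus vehicle; colon sampled on day 3 after treatment. Colonic LANCL2 mRNA measured by SYBR green real-time qPCR from 1 μg total RNA, quantified against amplicon standard curves.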

Mus musculus [21] = assay: Antiinflammatory activity in C57BL/6J mouse model of DSS-induced colitis assessed as reduction in colonic lesion at 8 mg/kg, po administered as single dose via gavage measured 7 days post DSS challenge; assay type: functional, organism-based
Mus musculus [22] = assay: Antiinflammatory activity in C57BL/6J mouse model of DSS-induced colitis assessed as improvement in disease activity at 8 mg/kg, po administered as […] via gavage measured 7 days post DSS challenge; assay type: functional, organism-based; procedure, shortened: as §3
Splenocyte = assay: Induction of intracellular cAMP production in LANCL2-/- C57BL/6J mouse splenocytes at 1.25 to 10 uM incubated for 20 hrs followed by redosing for 10 mins measured by EIA; assay type: functional, tissue-based; conditions: dose 1.25-10 µM, time 1210.0 min
Procedure, shortened: (§4)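 Splenocytes from male WT or LANCL2−/− C57BL/6J mice over 8 weeks, stimulated on plates precoated with anti-CD28 (1 μg/mL) and anti-CD3 (5 μg/mL). Compound in cRPMI at 0, 1.25, 2.5, 5, 10 μM, four replicates, plus unstimulated controls. After 20 h, a second 10 min treatment at the same concentrations. Cells washed, lysed in 0.1 M HCl, intracellular cAMP read by direct EIA.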

[23] = biological target: T1, LanC-like protein 2 (Mus musculus) (UniProt Q9JJK2); assay: Activation of wild-type LANCL2 in C57BL/6J mouse splenocytes assessed as increase in intracellular cAMP production incubated for 20 hrs followed by compound redosing for 10 mins measured by EIA; assay type: cell-based; conditions: Splenocyte, filed as activator, dose 1.25-10 µM, time 1210.0 min; procedure, shortened: as §4
T1 sequence (whole entry): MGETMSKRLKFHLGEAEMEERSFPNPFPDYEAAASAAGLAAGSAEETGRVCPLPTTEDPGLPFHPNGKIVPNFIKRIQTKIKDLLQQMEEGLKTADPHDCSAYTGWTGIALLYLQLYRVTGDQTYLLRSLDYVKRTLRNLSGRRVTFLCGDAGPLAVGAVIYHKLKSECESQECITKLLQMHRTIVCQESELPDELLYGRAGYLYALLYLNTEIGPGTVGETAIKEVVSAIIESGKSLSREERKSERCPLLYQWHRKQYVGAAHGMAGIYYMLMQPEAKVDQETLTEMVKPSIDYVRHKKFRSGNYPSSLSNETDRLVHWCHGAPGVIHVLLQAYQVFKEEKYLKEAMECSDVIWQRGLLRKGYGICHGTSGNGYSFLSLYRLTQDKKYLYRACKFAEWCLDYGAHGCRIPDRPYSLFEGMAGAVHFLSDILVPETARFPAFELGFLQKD

[24] = Apparent volume of distribution in rat at 80 mg/kg, po by LC-MS/MS analysis; assay type: ADME, organism-based; conditions: in vivo; procedure, shortened: as §1
Mus musculus [25] = assay: Antiinflammatory activity in C57BL/6J mouse model of DSS-induced colitis assessed as upregulation of colonic LANCL2 mRNA expression at 8 mg/kg, po administered as single dose via gavage measured 3 days post DSS challenge by qRT-PCR analysis

## O=C(c1cccc(-c2nc3ccccc3[nH]2)n1)N1CCN(C(=O)c2cccc(-c3nc4ccccc4[nH]3)n2)CC1 [OMILANCOR]
[1]
  Cmax: 28 ng/mL
[2]
  half-life: 3.1 h
[3]
  Kel: 0.225 h⁻¹
Mus musculus [4]
  Activity: inactive
[5]
  Tmax: 1 h
[6]
  Drug uptake: Active
[7]
  Tmax: 4 h
[8]
  Cmax: 17 ng/mL
Mus musculus [9]
  Activity: Active
Mus musculus [10]
  Activity: Active
Mus musculus [11]
  Activity: Active
Mus musculus [12]
  Activity: Active
Mus musculus [13]
  Activity: inactive
Mus musculus [14]
  Activity: inactive
Mus musculus [15]
  Activity: inactive
Mus musculus [16]
  Activity: inactive
Mus musculus [17]
  Activity: inactive
Mus musculus [18]
  Activity: Active
Mus musculus [19]
  Activity: Active
Mus musculus [20]
  Activity: Active
Mus musculus [21]
  Activity: Active
Mus musculus [22]
  Activity: Active
Splenocyte
  Activity: inactive
[23]
  Activity: Dose-dependent effect
[24]
  Vz: 3.38 L/kg
Mus musculus [25]
  Activity: Active
